Tests used:
Type in all cases: functional
Conditions in all cases: read-out: GI
Fusarium graminearum [1] = test: Fungicidal activity against Fusarium graminearum assessed as mycelium growth inhibition at 10 ug/mL by mycelium growth rate method
Summary of the method: (§1)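 In vitro mycelium growth rate method, with fenpiclonil as control. Compounds were tested at 50, 20 and 10 μg mL-1. Mycelial diameters were measured once the mycelia had grown completely. Inhibition (%) = (D1 − D2)/D1 × 100, where D1 is the mean mycelial diameter in the blank and D2 is the mean diameter with compound.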

[2] = tested on: Botryosphaeria berengeriana; test: Fungicidal activity against Botryosphaeria berengeriana assessed as mycelium growth inhibition at 10 ug/mL by mycelium growth rate method; summary of the method: as §1
Alternaria solani [3] = test: Fungicidal activity against Alternaria solani assessed as mycelium growth inhibition at 10 ug/mL by mycelium growth rate method; summary of the method: as §1
Mycosphaerella arachidis [4] = test: Fungicidal activity against Mycosphaerella arachidis assessed as mycelium growth inhibition at 20 ug/mL by mycelium growth rate method; summary of the method: as §1
Mycosphaerella arachidis [5] = test: Fungicidal activity against Mycosphaerella arachidis assessed as mycelium growth inhibition at 10 ug/mL by mycelium growth rate method; summary of the method: as §1
Mycosphaerella arachidis [6] = test: Fungicidal activity against Mycosphaerella arachidis assessed as mycelium growth inhibition at 50 ug/mL by mycelium growth rate method; summary of the method: as §1
Fusarium oxysporum [7] = test: Fungicidal activity against Fusarium oxysporum assessed as mycelium growth inhibition at 10 ug/mL by mycelium growth rate method; summary of the method: as §1
[8] = tested on: Botryosphaeria berengeriana; test: Fungicidal activity against Botryosphaeria berengeriana assessed as mycelium growth inhibition at 20 ug/mL by mycelium growth rate method; summary of the method: as §1
Fusarium oxysporum [9] = test: Fungicidal activity against Fusarium oxysporum assessed as mycelium growth inhibition at 20 ug/mL by mycelium growth rate method; summary of the method: as §1
Fusarium oxysporum [10] = test: Fungicidal activity against Fusarium oxysporum assessed as mycelium growth inhibition at 50 ug/mL by mycelium growth rate method; summary of the method: as §1
Alternaria solani [11] = test: Fungicidal activity against Alternaria solani assessed as mycelium growth inhibition at 50 ug/mL by mycelium growth rate method; summary of the method: as §1
Fusarium graminearum [12] = test: Fungicidal activity against Fusarium graminearum assessed as mycelium growth inhibition at 50 ug/mL by mycelium growth rate method; summary of the method: as §1
Fusarium graminearum [13] = test: Fungicidal activity against Fusarium graminearum assessed as mycelium growth inhibition at 20 ug/mL by mycelium growth rate method; summary of the method: as §1
Alternaria solani [14] = test: Fungicidal activity against Alternaria solani assessed as mycelium growth inhibition at 20 ug/mL by mycelium growth rate method; summary of the method: as §1
[15] = tested on: Botryosphaeria berengeriana; test: Fungicidal activity against Botryosphaeria berengeriana assessed as mycelium growth inhibition at 50 ug/mL by mycelium growth rate method; summary of the method: as §1

Structure (SMILES): O=[N+]([O-])c1cc(F)ccc1-c1ccsc1[N+](=O)[O-]
- inhibition of growth at 10 µg/mL (Fusarium graminearum [1]): 0%
- inhibition of growth at 10 µg/mL [2]: 0%
- inhibition of growth at 10 µg/mL (Alternaria solani [3]): 9%
- inhibition of growth at 20 µg/mL (Mycosphaerella arachidis [4]): 0%
- inhibition of growth at 10 µg/mL (Mycosphaerella arachidis [5]): 0%
- inhibition of growth at 50 µg/mL (Mycosphaerella arachidis [6]): 16%
- inhibition of growth at 10 µg/mL (Fusarium oxysporum [7]): 0%
- inhibition of growth at 20 µg/mL [8]: 4%
- inhibition of growth at 20 µg/mL (Fusarium oxysporum [9]): 7%
- inhibition of growth at 50 µg/mL (Fusarium oxysporum [10]): 17%
- inhibition of growth at 50 µg/mL (Alternaria solani [11]): 48%
- inhibition of growth at 50 µg/mL (Fusarium graminearum [12]): 0%
- inhibition of growth at 20 µg/mL (Fusarium graminearum [13]): 0%
- inhibition of growth at 20 µg/mL (Alternaria solani [14]): 25%
- inhibition of growth at 50 µg/mL [15]: 14%

Structure (SMILES): O=[N+]([O-])c1ccc(F)cc1-c1ccsc1[N+](=O)[O-]
- inhibition of growth at 10 µg/mL (Fusarium graminearum [1]): 0%
- inhibition of growth at 10 µg/mL [2]: 0%
- inhibition of growth at 10 µg/mL (Alternaria solani [3]): 0%
- inhibition of growth at 20 µg/mL (Mycosphaerella arachidis [4]): 0%
- inhibition of growth at 10 µg/mL (Mycosphaerella arachidis [5]): 0%
- inhibition of growth at 50 µg/mL (Mycosphaerella arachidis [6]): 11%
- inhibition of growth at 10 µg/mL (Fusarium oxysporum [7]): 0%
- inhibition of growth at 20 µg/mL [8]: 0%
- inhibition of growth at 20 µg/mL (Fusarium oxysporum [9]): 0%
- inhibition of growth at 50 µg/mL (Fusarium oxysporum [10]): 21%
- inhibition of growth at 50 µg/mL (Alternaria solani [11]): 29%
- inhibition of growth at 50 µg/mL (Fusarium graminearum [12]): 0%
- inhibition of growth at 20 µg/mL (Fusarium graminearum [13]): 0%
- inhibition of growth at 20 µg/mL (Alternaria solani [14]): 16%
- inhibition of growth at 50 µg/mL [15]: 10%

Structure (SMILES): O=[N+]([O-])c1cc(Cl)ccc1-c1ccsc1[N+](=O)[O-]
- inhibition of growth at 10 µg/mL (Fusarium graminearum [1]): 0%
- inhibition of growth at 10 µg/mL [2]: 0%
- inhibition of growth at 10 µg/mL (Alternaria solani [3]): 0%
- inhibition of growth at 20 µg/mL (Mycosphaerella arachidis [4]): 0%
- inhibition of growth at 10 µg/mL (Mycosphaerella arachidis [5]): 0%
- inhibition of growth at 50 µg/mL (Mycosphaerella arachidis [6]): 0%
- inhibition of growth at 10 µg/mL (Fusarium oxysporum [7]): 0%
- inhibition of growth at 20 µg/mL [8]: 10%
- inhibition of growth at 20 µg/mL (Fusarium oxysporum [9]): 0%
- inhibition of growth at 50 µg/mL (Fusarium oxysporum [10]): 17%
- inhibition of growth at 50 µg/mL (Alternaria solani [11]): 9%
- inhibition of growth at 50 µg/mL (Fusarium graminearum [12]): 0%
- inhibition of growth at 20 µg/mL (Fusarium graminearum [13]): 0%
- inhibition of growth at 20 µg/mL (Alternaria solani [14]): 0%
- inhibition of growth at 50 µg/mL [15]: 25%

Structure (SMILES): O=[N+]([O-])c1cc(Cl)cc(Cl)c1-c1ccsc1[N+](=O)[O-]
- inhibition of growth at 10 µg/mL (Fusarium graminearum [1]): 0%
- inhibition of growth at 10 µg/mL [2]: 2%
- inhibition of growth at 10 µg/mL (Alternaria solani [3]): 16%
- inhibition of growth at 20 µg/mL (Mycosphaerella arachidis [4]): 11%
- inhibition of growth at 10 µg/mL (Mycosphaerella arachidis [5]): 0%
- inhibition of growth at 50 µg/mL (Mycosphaerella arachidis [6]): 27%
- inhibition of growth at 10 µg/mL (Fusarium oxysporum [7]): 10%
- inhibition of growth at 20 µg/mL [8]: 17%
- inhibition of growth at 20 µg/mL (Fusarium oxysporum [9]): 14%
- inhibition of growth at 50 µg/mL (Fusarium oxysporum [10]): 28%
- inhibition of growth at 50 µg/mL (Alternaria solani [11]): 38%
- inhibition of growth at 50 µg/mL (Fusarium graminearum [12]): 0%
- inhibition of growth at 20 µg/mL (Fusarium graminearum [13]): 0%
- inhibition of growth at 20 µg/mL (Alternaria solani [14]): 32%
- inhibition of growth at 50 µg/mL [15]: 27%

Structure (SMILES): O=[N+]([O-])c1cc(F)c(Cl)cc1-c1ccsc1[N+](=O)[O-]
- inhibition of growth at 10 µg/mL (Fusarium graminearum [1]): 0%
- inhibition of growth at 10 µg/mL [2]: 12%
- inhibition of growth at 10 µg/mL (Alternaria solani [3]): 48%
- inhibition of growth at 20 µg/mL (Mycosphaerella arachidis [4]): 5%
- inhibition of growth at 10 µg/mL (Mycosphaerella arachidis [5]): 0%
- inhibition of growth at 50 µg/mL (Mycosphaerella arachidis [6]): 18%
- inhibition of growth at 10 µg/mL (Fusarium oxysporum [7]): 14%
- inhibition of growth at 20 µg/mL [8]: 36%
- inhibition of growth at 20 µg/mL (Fusarium oxysporum [9]): 28%
- inhibition of growth at 50 µg/mL (Fusarium oxysporum [10]): 39%
- inhibition of growth at 50 µg/mL (Alternaria solani [11]): 61%
- inhibition of growth at 50 µg/mL (Fusarium graminearum [12]): 20%
- inhibition of growth at 20 µg/mL (Fusarium graminearum [13]): 4%
- inhibition of growth at 20 µg/mL (Alternaria solani [14]): 54%
- inhibition of growth at 50 µg/mL [15]: 42%

Structure (SMILES): O=[N+]([O-])c1sccc1-c1c(Cl)cc(Cl)c(Cl)c1[N+](=O)[O-]
- inhibition of growth at 10 µg/mL (Fusarium graminearum [1]): 0%
- inhibition of growth at 10 µg/mL [2]: 0%
- inhibition of growth at 10 µg/mL (Alternaria solani [3]): 0%
- inhibition of growth at 20 µg/mL (Mycosphaerella arachidis [4]): 25%
- inhibition of growth at 10 µg/mL (Mycosphaerella arachidis [5]): 5%
- inhibition of growth at 50 µg/mL (Mycosphaerella arachidis [6]): 40%
- inhibition of growth at 10 µg/mL (Fusarium oxysporum [7]): 0%
- inhibition of growth at 20 µg/mL [8]: 13%
- inhibition of growth at 20 µg/mL (Fusarium oxysporum [9]): 0%
- inhibition of growth at 50 µg/mL (Fusarium oxysporum [10]): 22%
- inhibition of growth at 50 µg/mL (Alternaria solani [11]): 34%
- inhibition of growth at 50 µg/mL (Fusarium graminearum [12]): 0%
- inhibition of growth at 20 µg/mL (Fusarium graminearum [13]): 0%
- inhibition of growth at 20 µg/mL (Alternaria solani [14]): 26%
- inhibition of growth at 50 µg/mL [15]: 40%

— ChEMBL document CHEMBL3045952, “Design, synthesis, and fungicidal activity of novel analogues of pyrrolnitrin” (J Agric Food Chem, 2009)
